This passage reports IC50 and I results from ChEMBL document CHEMBL1129645, “A novel series of [2-[methyl(2-phenethyl)amino]-2-oxoethyl] benzene-containing leukotriene B4 antagonists: initial structure-activity relationships” (J Med Chem, 1996).

One may read the IC50 as the concentration that gives 50% inhibition.

In assay [1] the target is Leukotriene B4 receptor (Cavia porcellus). Description: Binding affinity for Leukotriene B4 receptor of guinea pig spleen membranes.
Assay [2] deals with T1, Leukotriene B4 receptor 1 (Homo sapiens, UniProt Q15722). The experiment in a line: Compound tested for binding affinity against Leukotriene B4 receptor using radioligand binding assay from Human PMN cells at a concentration of 300 nM. In kind it is cell-based. Put shortly:
(§1)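 Human PMNs from acid-citrate-dextrose blood, used within 2 h, isolated by dextran sedimentation and Histopaque 1077 with hypotonic erythrocyte lysis. Cells were resuspended in Hanks/5 mM HEPES pH 7.4/1% ovalbumin. Compound in DMSO, 0.5 nM [3H]LTB4 and 3 × 10^6 PMN/mL were incubated 20 min at 4 °C, then GF/B filtered and scintillation counted. Nonspecific binding was defined with 1 µM LTB4. Read-out was % inhibition or IC50.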

Assay [3] concerns the target T1, Leukotriene B4 receptor 1. Description: (§2) Compound tested for binding affinity against Leukotriene B4 receptor using radioligand binding assay from Human PMN cells. In kind it is cell-based. In outline: as §1
Assay [4] has as its system Leukotriene B4 receptor (Cavia porcellus). The experiment in a line: Compound tested for binding affinity against Leukotriene B4 receptor using radioligand binding assay from guinea pig spleen membranes at a concentration of 300 nM. The following applies: Membrane.
The target of assay [5] is T1, Leukotriene B4 receptor 1. The assay is described as §2. It is filed as cell-based. Put shortly:
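Cells were resuspended in Hanks/5 mM HEPES pH 7.4/1% ovalbumin. Compound in DMSO, 0.5 nM [3H]LTB4 and 3 × 10^6 PMN/mL were incubated 20 min at 4 °C, then GF/B filtered and scintillation counted. Nonspecific binding was defined with 1 µM LTB4. Read-out was % inhibition or IC50.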
This is another data set of the same source.

Structures are written as SMILES.

T1 sequence (Q15722 whole entry): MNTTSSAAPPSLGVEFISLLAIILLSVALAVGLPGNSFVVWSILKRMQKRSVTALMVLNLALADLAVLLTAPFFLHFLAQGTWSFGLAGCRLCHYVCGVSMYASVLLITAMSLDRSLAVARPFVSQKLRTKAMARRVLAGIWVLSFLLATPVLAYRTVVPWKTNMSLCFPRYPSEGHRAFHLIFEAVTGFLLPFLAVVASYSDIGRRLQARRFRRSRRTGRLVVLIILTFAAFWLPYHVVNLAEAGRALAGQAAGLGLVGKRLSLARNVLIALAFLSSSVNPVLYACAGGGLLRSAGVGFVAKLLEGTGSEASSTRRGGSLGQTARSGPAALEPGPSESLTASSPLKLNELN

In assay [1], `CN(CCc1ccccc1)C(=O)Cc1cc(OCc2ccccc2)ccc1C(=O)O` returned an IC50 of 250 nM. In assay [2], this compound gave an I of 28%.

Turning to `C/C(=C\c1cc(CC(=O)N(C)CCc2ccccc2)ccc1-c1ccccc1)C(=O)O`, the half-maximal inhibitory concentration (IC50) in assay [1] is reported as 65 nM.

With `C/C(=C\C(=O)O)c1cc(CC(=O)N(C)CCc2ccccc2)cc(OCc2ccccc2)c1`, in assay [1], the half-inhibitory concentration (IC50) is given as 143 nM. In assay [2], the I was determined as 29%.

In turn, `CN(CCc1ccccc1)C(=O)Cc1cc(OCC(=O)O)cc(OCc2ccccc2)c1` yielded an IC50 in assay [1] of 53.3 nM.

`CN(CCc1ccccc1)C(=O)Cc1cc(CC(=O)O)cc(OCc2ccccc2)c1` yielded an IC50 in assay [1] of 200 nM.

On to `CN(CCc1ccccc1)C(=O)Cc1ccc(-c2ccccc2)c(/C=C/C(=O)O)c1`, for which the IC50 in assay [3] came out at 200 nM; in assay [1] it was 44.6 nM.

For the compound `CN(CCc1ccccc1)C(=O)Cc1cc(CC(=O)O)cc(OC/C=C/c2ccccc2)c1`, the concentration for half-maximal inhibition (IC50) in assay [1] is on record as 1200 nM. The compound also returned an I in assay [2] of 16%.

In assay [2], `CN(CCc1ccccc1)C(=O)Cc1ccc(-c2ccccc2)c(CO)c1` displayed an I of 18%.

For the compound `CN(CCc1ccccc1)C(=O)Cc1cccc(OCc2ccccc2)c1`, the IC50 in assay [1] is reported as 225 nM.

As to `CN(CCc1ccccc1)C(=O)Cc1ccc(OCc2ccccc2)c(/C=C/C(=O)O)c1`, the IC50 in assay [1] is 2.27 nM. In addition, the I in assay [2] came out at 27%.

Turning to `CN(CCc1ccccc1)C(=O)Cc1ccc(-c2ccccc2)c(C(=O)O)c1`, in assay [1], the half-inhibitory concentration (IC50) worked out at 27 nM.

In the case of `COC(=O)c1cc(CC(=O)N(C)CCc2ccccc2)ccc1-c1ccccc1`, the figures for the I in assay [4] and in assay [2] were 37% and 0%, respectively.

`CN(CCc1ccccc1)C(=O)Cc1ccc(OCc2ccccc2)cc1`: the IC50 is 65.6 nM in assay [1] and 900 nM in assay [5].
